Test results as given in ChEMBL document CHEMBL4837210 (Eur J Med Chem, 2021).
Calls of active or inactive are those of the source. The calls are words filed in the database; no cut-off is given here.

Key:
Staphylococcus aureus [1] = assay: Antibacterial activity against methicillin-resistant Staphylococcus aureus ATCC 43300 assessed as inhibition of bacterial growth by broth microdilution method; format: functional; settings: time 24 hrs
In short: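 Broth microdilution MIC. A 0.5 McFarland suspension was diluted 10-fold and added at 1.5 × 10⁷ cfu/mL to 2-fold dilutions (0.125–64) in Mueller Hinton broth. Incubated aerobically 24 h at 37 °C. MIC was the lowest concentration with no visible turbidity.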

Staphylococcus aureus [2] = assay: Ratio of MBC to MIC against erythromycin-susceptible Staphylococcus aureus ATCC 25923; format: functional
In short: (§1)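 MBC/MIC ratio from the broth microdilution MIC (24 h, 37 °C, MH broth) and the MBC (clear wells subcultured on tryptic soy agar, 24 h). A ratio ≤4 is read as bactericidal per CLSI.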

Streptococcus pyogenes [3] = assay: Antibacterial activity against erythromycin-resistant Streptococcus pyogenes 2 assessed as bacterial growth inhibition incubated for 24 hrs by CLSI protocol based broth microdilution method; format: functional
Staphylococcus aureus [4] = assay: Bactericidal activity against […] Staphylococcus aureus ATCC 25923 assessed as log reduction in colony forming unit at 4 times MIC after 3 hrs by time kill assay; format: functional
In short: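 Samples at 0, 3, 6, 9, 12 and 24 h were serially diluted in MH broth and plated on tryptic soy agar. CFU/mL from colony counts after 24 h at 37 °C.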

Staphylococcus aureus [5] = assay: Antibacterial activity against erythromycin-susceptible Staphylococcus aureus ATCC 25923 assessed as bacterial growth inhibition incubated for 24 hrs by CLSI protocol based broth microdilution method; format: functional
Enterococcus faecium [6] = assay: Antibacterial activity against vancomycin-susceptible Enterococcus faecium ATCC19434 assessed as bacterial growth inhibition incubated for 24 hrs by CLSI protocol based broth microdilution method; settings: ATCC19434, 24 h
Staphylococcus aureus [7] = assay: Ratio of MBC to MIC against penicillin-resistant Staphylococcus aureus; format: functional; in short: as §1
Enterococcus faecium [8] = assay: Antibacterial activity against vancomycin-resistant Enterococcus faecium ATCC 51559 assessed as bacterial growth inhibition incubated for 24 hrs by CLSI protocol based broth microdilution method; settings: ATCC 51559, 24 h
Streptococcus pyogenes [9] = assay: Antibacterial activity against erythromycin-susceptible Streptococcus pyogenes clinical isolate 1 assessed as bacterial growth inhibition incubated for 24 hrs by CLSI protocol based broth microdilution method; format: functional
Enterococcus faecalis = assay: Antibacterial activity against vancomycin-resistant Enterococcus faecalis ATCC 51299 assessed as bacterial growth inhibition incubated for 24 hrs by CLSI protocol based broth microdilution method; format: functional
Bacillus subtilis [10] = assay: Bactericidal activity against penicillin-susceptible Bacillus subtilis ATCC 9372 measured after 24 hrs by CLSI protocol based method; format: functional
In short: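 MBC followed on from the 24 h broth microdilution MIC plates. Aliquots from clear wells were spread on tryptic soy agar and incubated aerobically at 37 °C for 24 h. MBC was the minimum concentration giving no colonies.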

Staphylococcus aureus [11] = assay: In vivo antibacterial activity against […] Staphylococcus aureus ATCC 25923 infected in Kunming mouse assessed as reduction in bacterial load at 1 mg/kg, administered 1 hr post bacterial infection and measured after 1 hr post compound treatment; format: functional, organism-based
In short: (§2)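 Kunming mice (~25 g, 6 per group) infected intravenously with 6 × 10⁷ CFU S. aureus ATCC25923 in 0.2 mL saline. About 1 h later, 1, 5 or 25 mg/kg was given intraperitoneally in 0.5 mL vehicle, with linezolid as reference. Orbital blood (100 µL) was taken before and 1 h after treatment, spread on MH agar and counted after 24 h.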

Staphylococcus aureus [12] = assay: In vivo antibacterial activity against […] Staphylococcus aureus ATCC 25923 infected in Kunming mouse assessed as reduction in bacterial load at 25 mg/kg, ip administered 1 hr post bacterial infection and measured after 1 hr post compound treatment; format: functional, organism-based; in short: as §2
Bacillus subtilis [13] = assay: Antibacterial activity against penicillin-susceptible Bacillus subtilis ATCC 9372 assessed as bacterial growth inhibition incubated for 24 hrs by CLSI protocol based broth microdilution method; format: functional
Escherichia coli = assay: Antibacterial activity against penicillin-susceptible Escherichia coli ATCC 25922 assessed as inhibition of bacterial growth measured by broth microdilution method; format: functional; settings: time 24 hrs
In short: (§3)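 Broth microdilution in Mueller Hinton broth. A 0.5 McFarland suspension was diluted tenfold, giving an inoculum of 1.5 × 10⁷ cfu/mL. This was added to 2-fold serial compound dilutions from […]. Plates were incubated aerobically at 37 °C for 24 h. MIC was the lowest concentration with no visible turbidity.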

Staphylococcus aureus [14] = assay: Antibacterial activity against Staphylococcus aureus assessed as inhibition of bacterial growth measured by broth microdilution method; format: functional; settings: time 24 hrs; in short: as §3
Staphylococcus aureus [15] = assay: Antibacterial activity against Staphylococcus aureus ATCC 25923 assessed as reduction in bacterial growth measured after 18 passages by resistance development assay relative to control; format: functional; settings: time 24 hrs
In short: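 Serial-passage resistance test with S. aureus ATCC25923. Cells from wells at 0.5× MIC made the next inoculum (~10⁷ CFU/mL), and the MIC was redetermined after 24 h at 37 °C.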

C[n+]1c2ccccc2c(/C=C/c2ccc(C(C)(C)C)cc2)c2ccccc21.[I-]
MIC (Staphylococcus aureus [1]): 1 µg/mL
Ratio (Staphylococcus aureus [2]): 4
MIC (Streptococcus pyogenes [3]): 0.25 µg/mL
Activity (Staphylococcus aureus [4]): 2.2 CFU
MIC (Staphylococcus aureus [5]): 0.5 µg/mL
MIC (Enterococcus faecium [6]): 4 µg/mL
Ratio (Staphylococcus aureus [7]): 2
MIC (Enterococcus faecium [8]): 2 µg/mL
MIC (Streptococcus pyogenes [9]): < 0.125 µg/mL
MIC (Enterococcus faecalis): 4 µg/mL
MBC (Bacillus subtilis [10]): 0.5 µg/mL
Activity (Staphylococcus aureus [11]): inactive
Activity (Staphylococcus aureus [12]): Active
MIC (Bacillus subtilis [13]): 0.25 µg/mL
MIC (Escherichia coli): > 64 µg/mL
MIC (Staphylococcus aureus [14]): 0.5 µg/mL
fold change (FC) (Staphylococcus aureus [15]): 2
